Source: PubChem BioAssay
Beta cell apopt – blocks beta cell apoptosis; INS-1E cytokine-induced death, ATP luminescence, 48 h; percent of positive-control rescue, neutral wells zero; protection from apoptosis, % (concentration not given with the values); 300,000 tested, 0.8% active;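 active = Every replicate reaches about 75%, or at least half do and their mean reaches it too, limit read from the data; inconclusive = At least half of replicates reach the limit but their mean does not; inactive = Under half of replicates reach the limit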;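 also: higher means more ATP so stronger rescue from cytokine killing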
SKKanGAS inh – inhibitors of SKKanGAS S. pyogenes growth in kanamycin (SK-promoter or general growth effect); BacTiter-Glo, 6 h; inhibition, % at 7.5 µM; 300,000 tested, 1.3% active;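 active = mean replicate score, as percent of positive control median, at least 50; inconclusive = mean below 50 but one replicate at or above 50; inactive = mean and every replicate below 50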;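 also: strain carries kanamycin resistance gene driven by streptokinase promoter and grows in 40 µg/ml kanamycin; loss of luminescence reflects streptokinase promoter inhibition or plain growth inhibition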
Mdm2 MdmX PPI – human Mdm2/MdmX binding inhibition. SaOS-2 split-luciferase Mdm2/MdmX complementation, luminescence. O15151+Q00987. 330,000 tested, 3% active. inhibition, % at 8 µM;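 active = inhibition of at least 50% at 8 µM in the primary screen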
Target sequence (O15151 whole entry, looked up): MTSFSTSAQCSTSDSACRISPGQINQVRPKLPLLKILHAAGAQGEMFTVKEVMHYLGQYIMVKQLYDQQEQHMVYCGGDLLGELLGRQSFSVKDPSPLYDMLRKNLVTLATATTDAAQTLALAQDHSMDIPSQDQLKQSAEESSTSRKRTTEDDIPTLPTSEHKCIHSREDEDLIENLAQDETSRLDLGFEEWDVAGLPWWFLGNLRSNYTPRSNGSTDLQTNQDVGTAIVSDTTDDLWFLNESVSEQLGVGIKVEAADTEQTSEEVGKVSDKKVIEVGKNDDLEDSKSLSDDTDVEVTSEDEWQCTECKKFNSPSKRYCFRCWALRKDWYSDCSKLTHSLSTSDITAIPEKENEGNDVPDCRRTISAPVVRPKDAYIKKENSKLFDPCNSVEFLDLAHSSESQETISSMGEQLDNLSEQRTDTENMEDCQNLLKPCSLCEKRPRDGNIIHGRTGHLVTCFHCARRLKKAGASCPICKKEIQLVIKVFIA
Target sequence (Q00987 whole entry, looked up): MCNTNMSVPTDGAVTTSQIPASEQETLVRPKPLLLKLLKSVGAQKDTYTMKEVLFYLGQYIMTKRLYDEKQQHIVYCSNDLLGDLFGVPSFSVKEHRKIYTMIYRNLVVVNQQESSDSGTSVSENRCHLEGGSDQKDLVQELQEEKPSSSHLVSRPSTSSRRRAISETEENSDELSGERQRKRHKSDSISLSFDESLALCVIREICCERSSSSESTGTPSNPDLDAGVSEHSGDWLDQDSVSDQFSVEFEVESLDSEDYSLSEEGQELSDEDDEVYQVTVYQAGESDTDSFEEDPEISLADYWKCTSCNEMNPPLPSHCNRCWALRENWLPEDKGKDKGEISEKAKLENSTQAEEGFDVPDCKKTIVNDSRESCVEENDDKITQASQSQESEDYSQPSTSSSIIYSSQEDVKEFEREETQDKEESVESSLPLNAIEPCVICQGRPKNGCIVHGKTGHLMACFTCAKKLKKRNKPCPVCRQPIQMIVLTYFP
CSC inhib – cancer stem cell inhibition; cancer stem cell-like cells viability, luminescence; inhibition, % at 7.5 µM; 300,000 tested, 1.1% active; in the data active = inhibition above about 75%; inconclusive = no clear call, values can overlap the other calls; tested in HMLE shEcad cells
CHOP UPR activ – activators of apoptotic arm of unfolded protein response (CHOP); CHO-CHOP luciferase reporter, UPR activation, luminescence; percent of tunicamycin response over DMSO baseline; activation, % at 10 µM; 330,000 tested, 0.34% active; AID 449763;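 active = at 10 µM dose, activation of 40% or more, normalized to positive control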
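measured by = luciferase luminescence | assay system = CHO-CHOP cells, stable luciferase reporter of PERK-eIF2a-CHOP signalling | amount = 500 reporter cells seeded per well | timing = 6 h compound exposure at 37 °C after overnight seeding | controls = positive tunicamycin 10 µg/mL, negative DMSO alone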
UPR XBP1 act – activators of adaptive arm of unfolded protein response (XBP1). CHO-XBP1 luciferase reporter, IRE1-XBP1 UPR activation, luminescence; percent of tunicamycin response, DMSO as zero. activation, % at 20 µM. 330,000 tested, 0.33% active. AID 463104;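 active = versus positive control, 20 µM dose yields 30% or more activation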
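Material: CHO cell line with stable XBP1 luciferase reporter; buffer or medium: F12 medium containing 10% fetal bovine serum; compound: single point, 20 µM final compound, 1% DMSO; incubation: 6 h treatment, 37 °C; measured by: glow luminescence from Steady-Glo reagent; evaluation: activation, % of tunicamycin; control set: tunicamycin high, DMSO low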
Mdm2-MdmX conf – confirmation of human Mdm2/MdmX interaction inhibitors; shares compounds with Mdm2 MdmX PPI; inhibition, % at 8 µM; Mdm2-MdmX binding, luminescent assay; 10,000 tested, 55% active; AID 489028; in the data active = inhibition above about 40%
FLuc counter – counter-screen for Mdm2/MdmX inhibitors: full-length luciferase | 6,200 tested, 77% active | SaOS-2 full-length luciferase counterscreen, luminescence | inhibition, % at 8 µM | AID 504607 | shares compounds with Mdm2 MdmX PPI;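 active = mean inhibition at 8 µM reaching about 37%, which flags the compound as non-specific, limit read from the data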;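 also: p53-null SaOS-2 cells with luciferase driven by a doxycycline-inducible promoter; compound on cells about two nights before reading with doxycycline added after day one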
Hits are given with their value; - = inactive; ? = inconclusive; . = no result shown. The list is not random: actives were taken first. Their share in the collection is about 4.8%.

SMILES	Beta cell apopt	SKKanGAS inh	Mdm2 MdmX PPI	CSC inhib	CHOP UPR activ	UPR XBP1 act	Mdm2-MdmX conf	FLuc counter
CCn1cc([N+](=O)[O-])c(C(=O)Nc2nc(-c3ccc(C)cc3)c(C)s2)n1	-	-	55	102	-	-	-	.
Cc1ccc(S(=O)(=O)N2CCN(C(=S)NCC3CCCO3)CC2)cc1 (stereo unspecified)	-	-	-	-	-	-	.	.
COc1ccc(CCNc2cc(N3CCN(C(=O)c4ccccc4F)CC3)ccc2[N+](=O)[O-])cc1OC	104	-	53	-	-	-	-	79
N#Cc1ccc(/C=C\c2nccc3c2[nH]c2ccccc23)cc1	-	-	51	-	-	-	-	.
COc1ccc(N=C2NN=C(c3c(C)[nH]c4ccccc34)CS2)cc1	-	?	54	101	-	-	-	.
CC(=O)c1sc(NC(=O)C2(F)C(F)(F)C(F)(F)C(F)(F)C(F)(F)C2(F)F)nc1C	109	-	93	-	-	-	85	-
O=C(NCCc1ccccc1)c1ccc2c(c1)OCCO2	-	-	84	-	-	-	85	-
C[C@@H]1CN([C@@H](C)CO)C(=O)Cc2cc(NC(=O)Nc3ccc(F)cc3)ccc2O[C@@H]1CN(C)Cc1ccc(Cl)c(Cl)c1	-	.	100	.	-	-	63	56
Oc1ccc(-c2nc3c4c(ncn3n2)-c2ccccc2CC42CCCC2)cc1	-	95.4	77.8	-	-	-	-	.
CC1(C)CC(=O)C2=C(C1)NC(Nc1nc3ccccc3o1)=NC2c1ccccn1 (stereo unspecified)	-	-	-	-	-	-	.	.
Cc1cc(C)cc(N(C(=O)CNC(=O)c2ccco2)C(C(=O)NC2CCCCC2)c2cccnc2)c1 (stereo unspecified)	-	-	-	-	-	-	.	.
CC(C)C[C@H](NC(=O)c1[nH]cnc1C(=O)N[C@@H](C)C(=O)OC(C)(C)C)C(=O)OC(C)(C)C	-	-	63.1	-	-	-	-	.
COc1ccc(-c2nc(SCC(=O)NC3CCCCC3)n[nH]2)cc1	-	-	-	-	-	-	.	.
COC(=O)c1ccc(CNC(=O)Cn2cnc3c(NCc4ccccc4)ncnc32)cc1	.	.	-	.	-	-	.	.
Cc1ccc(-c2nc3c(c(=O)c4ccccc4n3C)c(=O)n2-c2ccc(F)cc2)cc1	-	-	-	-	-	-	.	.
Cc1ccccc1C(=O)c1cccn1CC(=O)NCCCN1CCCCC1	-	-	-	.	-	-	.	.
COc1ccc(Cl)cc1/C=C/c1ccc2cccc(O)c2n1	-	89	50	-	-	-	-	.
Cc1ccc(S(=O)(=O)N2CCCCC2)cc1NC(=O)CSc1nnc(C2CC2)n1C	-	.	-	-	-	-	.	.
Cc1ccccc1N(C(=O)c1snc(C(N)=O)c1N)C(C(=O)NCc1ccccc1)c1ccc(O)cc1 (stereo unspecified)	-	-	-	-	-	-	.	.
O=C(NCCc1ccccc1)C1CC(=O)N(C2CCCCC2)C1 (stereo unspecified)	.	-	-	-	-	-	.	.
CCCCNc1c(-c2cccc(-c3cc(C(C)=O)cs3)c2)nc2ccc(C)cn12	-	53	81	125	-	-	58	60
O=C(OCn1ncc(Cl)c(Cl)c1=O)c1cccc(C(F)(F)F)c1	-	-	82.4	-	-	-	100.2	52.3
CC(C)(c1ccccc1)c1ccc(OCCCNCCO)cc1	.	-	53.9	-	-	-	-	.
Oc1ccc(CN2CCCc3ccccc32)c2cccnc12	103	-	79	-	-	-	76	43
Cn1c(=O)oc2cc(S(=O)(=O)Nc3ccc(F)cc3)ccc21	-	-	-	-	-	-	.	.
SMILES	Beta cell apopt	SKKanGAS inh	Mdm2 MdmX PPI	CSC inhib	CHOP UPR activ	UPR XBP1 act	Mdm2-MdmX conf	FLuc counter
O=C(CSc1ccc(C(F)(F)F)cn1)Nc1ccccc1	.	-	-	-	-	-	.	.
CC(C)OCCCN(C)C1CCN(S(=O)(=O)c2ccc(-c3cc(C(F)(F)F)no3)s2)CC1	-	-	50.4	-	-	-	-	.
COc1ccccc1Nc1nc(N(C)c2ccccc2)nc(N)c1[N+](=O)[O-]	-	-	-	-	-	-	.	.
CCOC(=O)C1=C(C)Nc2sc(C(=O)c3ccc(F)cc3)c(N)c2C1c1ccc(C(=O)OC)cc1 (stereo unspecified)	-	-	61	.	-	-	-	.
Cc1ccc(C2(C)NC(=O)N(CC(=O)NC(=O)NC(C)(C)C)C2=O)cc1 (stereo unspecified)	.	-	-	-	-	-	.	.
CC(=O)NC(CC(=O)OCC(=O)N1CCN(S(=O)(=O)c2ccc(Cl)cc2)CC1)c1ccccc1 (stereo unspecified)	-	-	-	-	-	-	.	.
O=c1cc[nH]c2c1ccc1cccnc12	-	-	-	-	-	-	.	.
Cc1cccc(N(C(=O)C(F)(F)F)C(C(=O)NC2CCCCC2)c2cccs2)c1 (stereo unspecified)	.	-	-	.	-	-	.	.
CCN1CCN(Cc2ccc(NC(=O)c3cc(NC(=O)c4cc(-c5ccc(OC)cc5)n[nH]4)cc(OC)c3)cc2C(F)(F)F)CC1	-	71	95	?	-	-	-	.
O=C(Cc1csc(Nc2nc(=S)[nH]c3ccccc23)n1)NCc1ccccc1Cl	-	-	92.3	.	-	-	-	.
Cc1ccc(N(Cc2ccco2)C(=O)c2ccc(N3CCCCC3)c([N+](=O)[O-])c2)cc1	-	-	54	-	-	-	-	.
COc1ccc(CCN2C(=O)CSC2=S)cc1OC	-	-	84.9	-	-	-	84.5	40.4
CCN(CC)c1ccc2c(c1)oc(=O)c1c(Cl)cc(=O)oc12	-	-	99	-	-	-	99	57
CC1=NN2C(=N)/C(=C\c3cc(C)n(-c4cccc(C)c4)c3C)C(=O)N=C2S1	.	-	-	-	-	-	.	.
c1cc(SSc2ccncc2)ccn1	-	-	-	-	-	-	.	.
CCCOC(=O)c1c(NC(=O)CSc2nc(-c3ccco3)cc(C(F)(F)F)n2)sc(C(=O)OC)c1C	-	-	-	-	-	-	.	.
C=C1CCC[C@]2(C)C[C@H]3OC(=O)C(CNC(C)(CO)CO)[C@H]3CC12 (stereo partly specified)	-	-	63	-	-	-	-	55
COc1cc(N/N=C(\C)c2ccc(O)c(C)c2)nc(-c2ccccc2)n1	-	-	87	110	-	-	66	112
Cc1cccc(N2CCN(S(=O)(=O)c3ccc4c(c3)n(C)c(=O)c(=O)n4C)CC2C)c1 (stereo unspecified)	-	-	68	-	-	-	-	.
Cc1ccnc2c1ccc1ccccc12	.	-	-	-	-	-	.	.
